# Sampled rows, rich in hits. Any-hit rate of the full collection: about 4.1%.
# MC4R antag cAMP = MC4R antagonists of cAMP signaling, primary screen, cell-based, TR-FRET, antagonist arm of biased-ligand search. MC4R-expressing cells, MTII-stimulated cAMP, LANCE TR-FRET. inhibition, % at 6.5 µM. 360,000 tested, 0.48% active. AID 540295, 2011;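 active = inhibition above its plate's cutoff, the mean of tested wells on that plate plus 3 SD, cut at about 29% in these data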;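 note: 0% = Melanotan II alone and 100% = Melanotan II plus saturating MCL0020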
# Target sequence (P32245 whole entry, looked up): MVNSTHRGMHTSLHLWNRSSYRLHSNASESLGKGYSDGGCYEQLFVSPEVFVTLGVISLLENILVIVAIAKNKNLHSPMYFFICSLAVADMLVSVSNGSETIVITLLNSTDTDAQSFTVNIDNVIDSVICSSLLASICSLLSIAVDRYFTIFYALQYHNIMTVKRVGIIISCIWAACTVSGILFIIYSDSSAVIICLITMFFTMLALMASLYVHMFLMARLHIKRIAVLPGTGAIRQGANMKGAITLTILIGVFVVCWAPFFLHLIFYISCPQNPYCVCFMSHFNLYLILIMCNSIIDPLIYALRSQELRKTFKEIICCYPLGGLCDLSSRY
#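 Material: U2OS-MC4R stable cell line | Reagent: Melanotan II challenge after compound preincubation | Doses: One concentration, 6.5 µM nominal | Incubation: 30-min compound preincubation, 1-h Melanotan II challenge, 1-h detection, room temperature | Signal: TR-FRET cAMP assay | Replicates: One well per compound, no replicates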
# MPTP inh = mitochondrial permeability transition pore inhibitors, primary screen, biochemical, isolated mouse mitochondria, absorbance. Ca2+ swelling absorbance, 30 min. inhibition, % at 10 µM. 360,000 tested, 1.4% active. AID 602449, 2012;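 active = inhibition of 50% or more, scaled per plate between neutral and stimulator controls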;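 note: 0% = DMSO wells given calcium and 100% = 1 mM EGTA wells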
# MC4R ag barr = MC4R agonists recruiting beta-arrestin, primary screen, cell-based, luminescence, agonist arm of biased-ligand search; Melanocortin receptor 4 (Homo sapiens), P32245; activation, % at 8.9 µM; AID 540308, 2011; 360,000 tested, 0.98% active; U2OS MC4R beta-arrestin complementation; percent of melanotan II response, DMSO zero;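 active = activation above a per-plate cutoff, the mean activation of sample wells on that plate plus 3 SD, cut at about 8% in these data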
# ATG4B inh = ATG4B protease inhibitors, primary screen, biochemical, fluorescence, uHTS; Cysteine protease ATG4B (Homo sapiens), Q9Y4P1; ATG4B cleavage of LC3-PLA2, NBD-HPC fluorescence, 1 h; inhibition, % at 8.33 µM; 340,000 tested, 0.51% active; AID 504462, 2011; in the data active = inhibition above about 40%
# SMARCA2 act = SMARCA2 (BRM) function activators, primary screen, cell-based, luminescence, high throughput | 370,000 tested, 1% active | activation, % at 9.1 µM | MG213 cells, MMTV-luciferase reporter, dexamethasone, overnight; in the data active = activation above about 7.8%;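 note: 0% = vehicle wells and 100% = reference activator wells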
# SMARCA2 act conf = SMARCA2 (BRM) function activators, confirmation, cell-based, luminescence, triplicate. shares compounds with SMARCA2 act. MG213 cells, MMTV-luciferase with dexamethasone, overnight; MG213 cells expressing E1A, Rb sequestered; DMSO wells 0%, reference activator 100%. activation, % at 9.1 µM. 3,500 tested, 30% active;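 active = activation above its plate's cutoff, the mean activation of tested wells plus 3 SD, cut at about 7.9% in these data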
# GAL4-VP16 Luc = GAL4-VP16 luciferase reporter activation, counter-screen for SMARCA2 (BRM) activator project, cell-based, pG5luc, luminescence, high throughput; 3,500 tested, 41% active; HEK293 GAL4-VP16 pG5luc reporter; scaled: DMSO wells 0%, SAHA wells 100%; activation, % at 9.1 µM; AID 686939, 2013; shares compounds with SMARCA2 act;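 active = activation above the solvent-only control well mean plus 3 SD, averaged across control plates, cut at about 5.2% in these data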
# * = called active by the depositor; · = no result shown.
SMILES,MC4R antag cAMP,MPTP inh,MC4R ag barr,ATG4B inh,SMARCA2 act,SMARCA2 act conf,GAL4-VP16 Luc
CCOc1ccc(-n2c(SCC(=O)Nc3ccc(OCc4ccccc4)cc3)nnc2-c2ccc(Cl)cc2)cc1,·,·,·,·,-5.1,·,·
O=c1c(=NNc2ccccc2Cl)c(=O)c2ccccc12,-1.0,2.3,-2.2,1.3,8.4*,0.3,4.7
COc1ccc(-n2ncc3c2CC(C)(C)CC3NC(=O)Cc2nonc2C)cc1 (stereo unspecified),-5.9,-0.7,1.7,9.9,8.0*,2.0,0.1
COc1cccc(Cn2cc(COC(=O)NCC(C)C)nn2)c1,·,·,·,·,-1.6,·,·
CCCCNC(=O)C[C@H]1C[C@@]2(C(=O)OC)C(=C[C@H](COCc3ccccc3)O[C@@H]2C)N(Cc2ccccc2)C1=O,·,·,·,·,-3.2,·,·
CC1CC(NC(=O)/C=C/C(=O)O)CC(C)(C)C1 (stereo unspecified),9.2,1.0,1.1,-4.8,10.5*,-1.5,0.8
CCN(CC)C(=N)/C(C#N)=N/Nc1ccc(C)cc1,-19.5,-0.5,-1.7,-2.5,-3.5,·,·
CCN(CC)CCCNC(=S)N(Cc1cccnc1)Cc1cc2cc(C)cc(C)c2[nH]c1=O,3.5,-1.2,-1.5,-0.3,-0.8,·,·
CC(=O)N1c2ccc(S(=O)(=O)N3CCC(C(=O)NCc4ccc(C)cc4)CC3)cc2CC1C (stereo unspecified),7.3,-0.7,-1.7,6.6,11.4*,-2.1,0.8
CC(=O)c1cc(-c2ccc3nonc3c2)c(=O)n2c1CCC2,·,·,·,·,-0.5,·,·
CC(=O)N1CCN(c2ccc(N3CCN(C(C)=O)[C@@H](C)C3)c(C)c2)[C@@H](C)C1,·,·,·,·,-0.6,·,·
CC(=O)c1ccc(NC(=O)c2cc(Cl)sc2Cl)cc1,7.8,5.9,1.0,-0.7,9.3*,5.6,7.5*
CN(C)CCCNS(=O)(=O)c1cc(Cl)ccc1Cl,-2.4,0.0,-0.9,-4.0,1.8,·,·
CCOC(=O)C(=CNCC(=O)O)C(=O)OCC,15.1,-0.1,-1.1,-4.8,11.1*,-1.8,-0.3
CN1CCc2c(sc3c2C(=O)NC(c2cccc(OC(=O)c4cccs4)c2)N3)C1 (stereo unspecified),-3.0,-1.7,-0.8,0.2,14.0*,1.5,11.5*
CCN(CC)C(=O)CCc1nnc(Cc2cccc(C(F)(F)F)c2)o1,-7.2,-2.0,2.1,5.2,15.8*,2.7,9.2*
CC(/C=N\NC(=O)CSc1nnc(-c2ccc(Br)cc2)n1-c1ccccc1)=C\c1ccco1,·,·,·,·,-4.2,·,·
CN(C)/C=N/c1nc2ccc3c(c2s1)CCCC3,12.0,-0.6,0.8,3.7,15.1*,17.5*,12.8*
COc1cccc(CNc2nc(NCC3CC3)nc3ccsc23)c1OC,1.2,4.3,-2.3,·,-5.4,·,·
COc1ccc(-c2csc(NC(=O)c3ccccc3C(=O)O)n2)cc1,3.2,2.1,-1.6,27.3,-0.2,·,·
Cc1ccc(NC(=O)[C@@H]2CC(=O)O[C@@H]2c2ccccc2)c(C)c1,·,·,·,·,-5.3,·,·
Oc1cccc2ccc(/C=C/c3cccs3)nc12,5.2,2.3,-5.0,13.4,12.9*,-1.9,22.5*
CC(C)CCN(C(=O)c1ccccn1)c1c(N)n(Cc2ccccc2)c(=O)[nH]c1=O,4.3,-1.6,0.9,1.9,8.3*,-5.2,0.3
COC(=O)[C@]12CCCCC=C1N(Cc1ccc3c(c1)OCO3)C(=O)[C@H](CC(=O)NCC13CC4CC(CC(C4)C1)C3)C2,·,-1.0,·,·,-5.2,·,·
COc1ccc(N2C(=S)N(C(=O)c3ccccc3)C(=Nc3ccccc3)C2=Nc2ccccc2)cc1,-2.0,0.8,-1.1,-2.4,11.2*,2.3,3.1
O=C(NC(=S)Nc1cc(S(=O)(=O)N2CCOCC2)ccc1O)c1ccco1,-1.3,-2.4,0.3,-3.5,-2.2,·,·
COc1cc(NC(=O)NC2CCCCN(Cc3cccc(Cl)c3)C2=O)cc(OC)c1 (stereo unspecified),·,·,·,·,-1.6,·,·
Cc1ccc(F)cc1C(=O)N(Cc1ccccn1)CC1CCCO1 (stereo unspecified),·,·,·,·,-1.6,·,·

# Screening results: PubChem, several laboratories
